Source: ChEMBL document CHEMBL1770139, “Synthesis of 'clickable' acylhomoserine lactone quorum sensing probes: unanticipated effects on mammalian cell activation” (Bioorg Med Chem Lett, 2011)
The source made the active and inactive calls. The rule behind the calls is not given here.

Key:
[1] = biological target: Eukaryotic translation initiation factor 2 subunit 1 (Mus musculus) (UniProt Q6ZWX6); test: Induction of phosphorylation of eIF2alpha in mouse BMDM cells at 50 uM after 90 mins by Western blot analysis; assay type: cell-based
Eukaryotic translation initiation factor 2 subunit 1 (Mus musculus), sequence (Q6ZWX6 whole entry): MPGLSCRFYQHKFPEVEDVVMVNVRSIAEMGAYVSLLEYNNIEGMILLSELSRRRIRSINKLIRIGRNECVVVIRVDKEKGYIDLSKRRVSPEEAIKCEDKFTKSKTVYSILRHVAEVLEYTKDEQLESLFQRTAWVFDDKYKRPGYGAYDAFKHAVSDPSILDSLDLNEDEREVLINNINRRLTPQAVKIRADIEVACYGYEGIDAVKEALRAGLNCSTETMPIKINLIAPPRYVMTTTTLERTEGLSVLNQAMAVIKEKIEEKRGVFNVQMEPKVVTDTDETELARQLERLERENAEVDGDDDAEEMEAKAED
Outline: (§1)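 Primary bone marrow-derived macrophages exposed to alkynyl AHL analogue at 50 μM for 90 minutes. Cell extracts were probed by Western blot for p38 phosphorylation, eIF2α phosphorylation and PARP cleavage.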

[2] = biological target: MAP kinase p38 (Mus musculus) (UniProt P47811+O08911+Q9WUI1+Q9Z1B7); test: Induction of phosphorylation of p38 in mouse BMDM cells at 50 uM after 90 mins by Western blot analysis; assay type: cell-based; outline: as §1
Pseudomonas aeruginosa = test: Induction of quorum sensing activity in lasI/rhlI-deleted Pseudomonas aeruginosa PAO-JP2 expressing plasmid pKD201 containing a LasI reporter coupled to the luxCDABE assessed as relative luminescence units normalized with respect to cell viability at 1 uM after 4 hrs by autoinducer activity assay
Outline: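 Autoinducer assay in P. aeruginosa luminescence reporter strain PAO-JP2, a PAO1 lasI/rhlI double mutant carrying luxABCDE.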

BMDM = test: Induction of PARP cleavage in mouse BMDM cells at 50 uM after 90 mins by Western blot analysis; assay type: cell-based; outline: as §1

SMILES	Activity [1]	Activity [2]	Activity (Pseudomonas aeruginosa)	Activity (BMDM)
[N-]=[N+]=NCCCCCCCCCC(=O)CC(=O)N[C@@H]1CCOC1=O	inactive	inactive	inactive	inactive
C#CCCCCCCCCC(=O)CC(=O)N[C@H]1CCOC1=O	Active	Active	Active	Active
[N-]=[N+]=NCCCCCCCCCC(=O)CC(=O)N[C@H]1CCOC1=O	Active	Active	inactive	Active
C#CCCCCC(=O)CC(=O)N[C@H]1CCOC1=O	inactive	inactive	inactive	inactive
CCCCCCCCCC(=O)CC(=O)N[C@H]1CCOC1=O	Active	Active	Active	Active
